A word on the IC50: it is the concentration that gives 50% inhibition.

Here are results for 5 molecules from ChEMBL document CHEMBL1765022, “Synthesis and biological evaluation of tetracyclic thienopyridones as antibacterial and antitumor agents” (Bioorg Med Chem, 2011).

For one test, the system named is A549. Description: Antitumor activity against human A549 cells after 72 hrs by MTT assay. Particulars: A549, 72 h. It is filed as functional, cell-based. The essentials:
(§1)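 Cells were kept at 37 °C in 5% CO₂, in medium with 2 mM glutamine and 10% FBS; HuDe fibroblasts were grown in DMEM. Compounds were freshly dissolved in DMSO (final ≤0.1% v/v; controls received equal solvent) and applied at 0.1–20 µM for 72 h. Viability was read by MTT. IC₅₀ was extrapolated from Hill-fitted dose–response curves, from at least three independent experiments.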
On the technique in general: Tetrazolium dyes change colour on reduction, which living cells bring about.

The next test deals with Bacillus subtilis. Description: Antimicrobial activity against Bacillus subtilis ATCC 6633 by broth dilution method. It counts as functional. Summed up: (§2)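 Twofold serial broth dilution in Mueller Hinton Broth. […] Growth (drug-free), DMSO solvent and organism-free sterility tubes were included. Three replicates per organism, at least three independent experiments.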
Background: Broth dilution looks for growth in wells or tubes with falling amounts of substance.

A short description of test [1]: Inhibition of Escherichia coli DNA gyrase assessed as reduction of DNA supercoiling activity using pBR322 DNA substrate after 30 mins by electrophoresis.
The subject of test [2] is Staphylococcus epidermidis. As to the kind of experiment: Antimicrobial activity against quinilone-pencillin-resistant Staphylococcus epidermidis clinical isolate by broth dilution method. It counts as functional.
Test [3] concerns Staphylococcus epidermidis. Description: Antimicrobial activity against Staphylococcus epidermidis ATCC 12228 by broth dilution method. It is filed as functional. Summed up:
as §2

For the next test, the system named is MCF7. As to the kind of experiment: Antitumor activity against human MCF7 cells after 72 hrs by MTT assay. Particulars: MCF7, 72 h. It counts as functional, cell-based. The essentials:
as §1

The next test deals with Haemophilus influenzae. As to the kind of experiment: Antimicrobial activity against Haemophilus influenzae ATCC 19418 by broth dilution method. It is filed as functional. Summed up:
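H. influenzae was grown in Haemophilus Test Medium using twofold serial broth dilution. […] Drug-free, DMSO-only and organism-free control tubes were included. Triplicates, with at least three independent experiments.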

For the next test, the system named is Priestia megaterium. As to the kind of experiment: Antimicrobial activity against Bacillus megaterium ATCC 19213 by broth dilution method. It is filed as functional. Summed up:
as §2

The subject of a further test is Candida tropicalis. As to the kind of experiment: Antimicrobial activity against Candida tropicalis ATCC 1369 by broth dilution method. It is filed as functional. Summed up:
(§3)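 Fungi were tested by twofold serial broth dilution in Sabouraud Dextrose Broth. Inoculum was 1x10³ CFU/mL, with 48 h at 30 °C before MIC determination. Growth, DMSO solvent and sterility controls were included. Three replicates per organism, at least three independent experiments.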

The test system of test [4] is Staphylococcus aureus. As to the kind of experiment: Antimicrobial activity against quinilone-pencillin-resistant Staphylococcus aureus isolate SAR 4790 by broth dilution method. It is filed as functional. The essentials:
(§4)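 Twofold serial broth dilution in Mueller Hinton Broth. […] Drug-free tubes, DMSO-only tubes and organism-free tubes served as growth, solvent and sterility controls. Three replicates per organism, at least three independent experiments.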

A further test has as its system NHDF. As to the kind of experiment: Antitumor activity against human NHDF cells after 72 hrs by MTT assay. It is filed as functional, cell-based. The essentials: as §1
Test [5] concerns Acinetobacter baumannii. Description: Antimicrobial activity against Acinetobacter baumannii ATCC 19606 by broth dilution method. It counts as functional. Summed up:
as §2

For another test, the system named is Aspergillus niger. As to the kind of experiment: Antimicrobial activity against Aspergillus niger ATCC 6275 by broth dilution method. It counts as functional. Summed up:
as §3

Test [6] deals with Staphylococcus aureus. Description: Antimicrobial activity against quinilone-pencillin-resistant Staphylococcus aureus isolate SAR 72 by broth dilution method. It is filed as functional. Summed up:
as §4

In another test the test system is Bacillus cereus. Description: Antimicrobial activity against Bacillus cereus ATCC 11778 by broth dilution method. It is filed as functional. Summed up: as §2
In test [7] the test system is Escherichia coli. As to the kind of experiment: Antimicrobial activity against Escherichia coli ATCC 8739 by broth dilution method. It counts as functional. The essentials: as §2
For test [8], the system named is Staphylococcus aureus. Description: Antimicrobial activity against Staphylococcus aureus ATCC 6538 by broth dilution method. It is filed as functional. Summed up:
as §2

For another test, the system named is Saccharomyces cerevisiae. As to the kind of experiment: Antimicrobial activity against Saccharomyces cerevisiae ATCC 9763 by broth dilution method. It counts as functional. Summed up: as §3
Test [9] concerns Escherichia coli. As to the kind of experiment: Antimicrobial activity against quinilone-pencillin-resistant Escherichia coli clinical isolate by broth dilution method. It is filed as functional.
Another test deals with Pseudomonas aeruginosa. Description: Antimicrobial activity against Pseudomonas aeruginosa ATCC 9027 by broth dilution method. It is filed as functional. Summed up:
as §2

Test [10] has as its system Acinetobacter baumannii. Description: Antimicrobial activity against quinilone-pencillin-resistant Acinetobacter baumannii clinical isolate by broth dilution method. It counts as functional.
Test [11] in a line: Inhibition of Escherichia coli topoisomerase 4 assessed as decatenation of kDNA after 30 mins by electrophoresis. Summed up: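 E. coli topoisomerase IV decatenation of kinetoplast DNA was run in 40 mM HEPES-KOH pH 7.6 with 100 mM potassium glutamate, at varying compound amounts. Products were separated by agarose electrophoresis and quantified by gel documentation. IC₅₀ (µg/mL) is the concentration halving decatenation relative to drug-free enzyme control.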

Test [12] can be described thus: Antimicrobial activity against Bacillus thuringiensis var.kurstaki BGSC 4D1 by broth dilution method. It is filed as functional, Bacillus thuringiensis serovar kurstaki. The essentials:
as §2

In brackets after ≈: the same amount, converted by molar mass.

Regarding `O=C(O)c1cn(C2CC2)c2sc3c4ccccc4[nH]c3c2c1=O`, the half-maximal inhibitory concentration (IC50) was 10 µM in the test on A549; 1 µg/mL (≈ 3.08 µM) in test [1]; 5.2 µM in the test on MCF7; greater than 10 µM in the test with NHDF; greater than 24 µg/mL in [11]. Besides, the MIC in the test on Bacillus subtilis was 0.015 ng/mL (≈ 4.62e-05 µM); in [2] it was 3 µg/mL (≈ 9.25 µM); in [3], 0.03 µg/mL (≈ 0.0925 µM); in the test with Haemophilus influenzae it was 0.03 µg/mL (≈ 0.0925 µM); against Priestia megaterium, 0.015 ng/mL (≈ 4.62e-05 µM); in the test on Candida tropicalis, greater than 100 µg/mL. Also, the MIC against Staphylococcus aureus [4] is greater than 100 µg/mL; in the test with Acinetobacter baumannii [5], 0.07 µg/mL (≈ 0.216 µM); in the test with Aspergillus niger it was greater than 100 µg/mL; against Staphylococcus aureus [6], 0.7 µg/mL (≈ 2.16 µM); against Bacillus cereus, 0.007 µg/mL (≈ 0.0216 µM); in the test with Escherichia coli [7], 25 µg/mL (≈ 77.1 µM). The MIC with Staphylococcus aureus [8] was 0.003 µg/mL (≈ 0.00925 µM); against Saccharomyces cerevisiae, greater than 100 µg/mL; against Escherichia coli [9] it was greater than 100 µg/mL; in the test on Pseudomonas aeruginosa it was greater than 100 µg/mL; in the test with Acinetobacter baumannii [10], greater than 100 µg/mL; in test [12], 0.007 µg/mL (≈ 0.0216 µM).
With `Cc1ccc2c(c1)[nH]c1c2sc2c1c(=O)c(C(=O)O)cn2C1CC1`, the IC50 with A549 is 6.9 µM; with MCF7 it was 2.8 µM; in the test with NHDF, greater than 10 µM. Also, the MIC against Bacillus subtilis was 0.3 ng/mL (≈ 0.000887 µM); in [2], 25 µg/mL (≈ 73.9 µM); in [3], 0.3 µg/mL (≈ 0.887 µM); in the test on Haemophilus influenzae it was 1.5 µg/mL (≈ 4.43 µM); with Priestia megaterium it was 7 ng/mL (≈ 0.0207 µM); against Candida tropicalis, greater than 100 µg/mL. For the same molecule, the MIC against Staphylococcus aureus [4] is greater than 100 µg/mL; in the test with Acinetobacter baumannii [5], 0.7 µg/mL (≈ 2.07 µM); in the test on Aspergillus niger, greater than 100 µg/mL; in the test with Staphylococcus aureus [6], 12 µg/mL (≈ 35.5 µM); in the test on Bacillus cereus it was 0.3 µg/mL (≈ 0.887 µM); in the test with Escherichia coli [7] it was greater than 100 µg/mL. Besides, the MIC was 0.07 µg/mL (≈ 0.207 µM) against Staphylococcus aureus [8]; greater than 100 µg/mL in the test on Saccharomyces cerevisiae; greater than 100 µg/mL against Pseudomonas aeruginosa; greater than 100 µg/mL against Acinetobacter baumannii [10]; 0.15 µg/mL (≈ 0.443 µM) in test [12].
Take `COc1ccc2c(c1)[nH]c1c2sc2c1c(=O)c(C(=O)O)cn2C1CC1`: the IC50 is 2.6 µM with A549; 1.1 µg/mL (≈ 3.1 µM) in [1]; 1.6 µM in the test with MCF7; greater than 10 µM in the test on NHDF; greater than 24 µg/mL in test [11]. Moreover, the MIC in the test on Bacillus subtilis was 0.3 ng/mL (≈ 0.000847 µM); in test [2] it was 6 µg/mL (≈ 16.9 µM); in [3], 0.15 µg/mL (≈ 0.423 µM); in the test on Haemophilus influenzae, 0.15 µg/mL (≈ 0.423 µM); against Priestia megaterium, 0.03 ng/mL (≈ 8.47e-05 µM); in the test on Candida tropicalis, greater than 100 µg/mL. The MIC in the test with Staphylococcus aureus [4] was greater than 100 µg/mL; in the test with Acinetobacter baumannii [5], 3 µg/mL (≈ 8.47 µM); in the test on Aspergillus niger, greater than 100 µg/mL; in the test with Staphylococcus aureus [6], 1.5 µg/mL (≈ 4.23 µM); against Bacillus cereus, 0.03 µg/mL (≈ 0.0847 µM); with Escherichia coli [7], greater than 100 µg/mL. Moreover, the MIC was 0.015 µg/mL (≈ 0.0423 µM) against Staphylococcus aureus [8]; greater than 100 µg/mL in the test on Saccharomyces cerevisiae; greater than 100 µg/mL with Pseudomonas aeruginosa; greater than 100 µg/mL against Acinetobacter baumannii [10]; 0.007 µg/mL (≈ 0.0198 µM) in test [12].
As to `COc1c(C)cc2c([nH]c3c2sc2c3c(=O)c(C(=O)O)cn2C2CC2)c1C`, the IC50 in the test on A549 is 4.7 µM; with MCF7, 2.5 µM; with NHDF it was greater than 10 µM. For the same molecule, the MIC is 3000 ng/mL (≈ 7.84 µM) with Bacillus subtilis; 3 µg/mL (≈ 7.84 µM) in test [2]; 3 µg/mL (≈ 7.84 µM) in [3]; 6 µg/mL (≈ 15.7 µM) in the test with Haemophilus influenzae; 3000 ng/mL (≈ 7.84 µM) with Priestia megaterium; greater than 100 µg/mL against Candida tropicalis. For the same molecule, the MIC in the test with Staphylococcus aureus [4] was greater than 100 µg/mL; against Acinetobacter baumannii [5], greater than 100 µg/mL; in the test on Aspergillus niger, greater than 100 µg/mL; in the test with Staphylococcus aureus [6], 3 µg/mL (≈ 7.84 µM); against Bacillus cereus, 3 µg/mL (≈ 7.84 µM); against Escherichia coli [7] it was greater than 100 µg/mL. Also, the MIC was 6 µg/mL (≈ 15.7 µM) in the test on Staphylococcus aureus [8], greater than 100 µg/mL in the test with Saccharomyces cerevisiae, greater than 100 µg/mL in the test with Pseudomonas aeruginosa and 1.5 µg/mL (≈ 3.92 µM) in [12].
For the molecule `O=C(O)c1cn(C2CC2)c2sc3c4ccc(F)cc4[nH]c3c2c1=O`, the IC50 was 2.7 µM in the test with A549, 1.9 µM in the test on MCF7 and greater than 10 µM with NHDF. For the same molecule, the MIC is 0.015 ng/mL (≈ 4.38e-05 µM) in the test with Bacillus subtilis; 1.5 µg/mL (≈ 4.38 µM) in [2]; 0.03 µg/mL (≈ 0.0876 µM) in [3]; 0.15 µg/mL (≈ 0.438 µM) with Haemophilus influenzae; 0.015 ng/mL (≈ 4.38e-05 µM) in the test with Priestia megaterium; greater than 100 µg/mL in the test on Candida tropicalis. The MIC against Staphylococcus aureus [4] is greater than 100 µg/mL; in the test on Acinetobacter baumannii [5], 0.15 µg/mL (≈ 0.438 µM); in the test with Aspergillus niger, greater than 100 µg/mL; in the test with Staphylococcus aureus [6], 0.7 µg/mL (≈ 2.04 µM); against Bacillus cereus, 0.007 µg/mL (≈ 0.0204 µM); against Escherichia coli [7], 50 µg/mL (≈ 146 µM). Moreover, the MIC against Staphylococcus aureus [8] is 0.003 µg/mL (≈ 0.00876 µM); with Saccharomyces cerevisiae, 12 µg/mL (≈ 35.1 µM); in the test on Escherichia coli [9], greater than 100 µg/mL; in the test on Pseudomonas aeruginosa, greater than 100 µg/mL; against Acinetobacter baumannii [10] it was greater than 100 µg/mL; in test [12], 0.003 µg/mL (≈ 0.00876 µM).
